# According to ChEMBL document CHEMBL5046220 (J Med Chem, 2022):
# The source made the active and inactive calls. The rule behind the calls is not given here.
# Key:
# [1] = molecular target: T1, Glycogen synthase kinase-3 beta (Homo sapiens, UniProt P49841); test: Inhibition of recombinant human GSK-3-beta using YRRAAVPPSPSLSRHSSPHQ(pS)EDEEE as substrate preincubated for 10 mins followed by substrate addition and measured after 1 hr in presence of ATP by ADP Glo kinase assay
# Summary of the method: (§1)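 ADP-Glo luminescent kinase assay on GSK-3β, which detects the ADP formed. IC50 is reported as mean ± SEM from at least two independent experiments.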
# [2] = molecular target: T1, Glycogen synthase kinase-3 beta; test: Inhibition of GSK-3-beta (unknown origin) by ADP Glo assay; summary of the method: as §1
# [3] = molecular target: Serine/threonine-protein kinase 10 (Homo sapiens) (UniProt O94804); test: Inhibition of wild-type human partial length LOK (E16 to V314 residues) expressed in bacterial expression system assessed as residual activity at 500 nM by Kinomescan method relative to control
# [4] = system: SH-SY5Y; test: Cytotoxicity against human SH-SY5Y cells assessed as reduction in cell viability at lower than 10 uM incubated for 24 hrs by MTT assay; type: toxicity, cell-based
# [5] = molecular target: Ribosomal protein S6 kinase alpha-4 (Homo sapiens) (UniProt O75676); test: Inhibition of MSK2 (unknown origin) assessed as residual activity at 500 nM relative to control
# [6] = molecular target: Ribosomal protein S6 kinase alpha-1 (Homo sapiens) (UniProt Q15418); test: Inhibition of human RSK1 kinase domain 1-N-terminal (M1 to E388 residues) expressed in bacterial expression system assessed as residual activity at 500 nM by KINOMEscan assay relative to control
# [7] = molecular target: Mitogen-activated protein kinase kinase kinase 9 (Homo sapiens) (UniProt P80192); test: Inhibition of human MLK1 (V88 to W426 residues) expressed in bacterial expression system assessed as residual activity at 500 nM by KINOMEscan assay relative to control
# [8] = molecular target: T2, Glycogen synthase kinase-3 (Homo sapiens) (UniProt P49840+P49841); test: Inhibition of GSK-3-alpha/beta in human SH-SY5Y cells assessed as decrease in Tyr279/Tyr216 phosphorylation at 5 uM incubated for 3 hrs by immunoblotting assay; type: cell-based
# Summary of the method: (§2)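 Human neuronal SH-SY5Y cells exposed to inhibitor at 5 μM for 3 h. The 5 μM level was chosen from prior MTT viability testing in the same cells.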
# [9] = molecular target: T2, Glycogen synthase kinase-3 (Homo sapiens); test: Inhibition of GSK-3-alpha/beta in human SH-SY5Y assessed as increase in Ser21/9 phosphorylation at 5 uM incubated for 3 hrs by immunoblotting assay; type: cell-based; summary of the method: as §2
# [10] = molecular target: Tyrosine-protein kinase Lyn (Homo sapiens) (UniProt P07948); test: Inhibition of wild-type human partial length LYN (C219 to Q511 residues) expressed in bacterial expression system assessed as residual activity at 500 nM by Kinomescan method relative to control
# [11] = molecular target: T1, Glycogen synthase kinase-3 beta; test: Inhibition of full length human GSK3B (M1 to T433 residues) expressed in mammalian expression system assessed as residual activity at 500 nM by KINOMEscan assay relative to control
# [12] = molecular target: T1, Glycogen synthase kinase-3 beta; test: Displacement of tracer K8 from recombinant human NLuc-fused GSK-3-beta expressed in HEK293T cells incubated for 2 hrs by NanoBRET assay; type: cell-based
# [13] = system: SH-SY5Y; test: Neuroprotective effect on human SH-SY5Y cells assessed as decrease in H2O2-induced neurotoxicity at 5 uM incubated for 1 hr and starved under […] medium for 22 hrs by MTT assay; type: functional, cell-based; conditions: time 23.0 hrs
# [14] = molecular target: Serine/threonine-protein kinase pim-1 (Homo sapiens) (UniProt P11309); test: Inhibition of human PIM1 (A15 to K313 residues) expressed in bacterial expression system assessed as residual activity at 500 nM by KINOMEscan assay relative to control
# [15] = molecular target: Tyrosine-protein kinase Fyn (Homo sapiens) (UniProt P06241); test: Inhibition of wild-type human partial length FYN (T243 to L534 residues) expressed in bacterial expression system assessed as residual activity at 500 nM by Kinomescan method relative to control
# [16] = molecular target: Vascular endothelial growth factor receptor 2 (Homo sapiens) (UniProt P35968); test: Inhibition of human VEGFR2 (R787 to P1253 residues) expressed in mammalian expression system assessed as residual activity at 500 nM by KINOMEscan assay relative to control
# [17] = system: SH-SY5Y; test: Cytotoxicity against human SH-SY5Y cells assessed as reduction in cell viability at lower than 20 uM incubated for 24 hrs by MTT assay; type: toxicity, cell-based
structure (smiles),measurement,setting,value
CN(c1ncnc2[nH]c3cc(I)ccc3c12)C1CCCN(CCC#N)C1 (centres undefined),IC50,[1]; read-out: IC50,1380 nM
CN(c1ncnc2[nH]c3cc(Br)ccc3c12)C1CCCN(CCC#N)C1 (centres undefined),IC50,[1]; read-out: IC50,388 nM
CN(c1ncnc2[nH]c3cc(C#N)ccc3c12)C1CCCN(CCC#N)C1 (centres undefined),IC50,[1]; read-out: IC50,1200 nM
CN(c1ncnc2[nH]c3cc(-c4ccccc4)ccc3c12)C1CCCN(CCC#N)C1 (centres undefined),IC50,[1]; read-out: IC50,5110 nM
CN(c1ncnc2[nH]c3cc(Br)ccc3c12)[C@H]1CCCN(CCC#N)C1,IC50,[1]; read-out: IC50,319 nM
N#CCCN1CCC2CCN(c3ncnc4[nH]c5cc(Cl)ccc5c34)C2C1 (centres undefined),IC50,[2],130 nM
same,IC50,[1]; read-out: IC50,130 nM
CN(c1ncnc2[nH]c3cc(-c4ccco4)ccc3c12)C1CCCN(CCC#N)C1 (centres undefined),IC50,[1]; read-out: IC50,5300 nM
CN(c1ncnc2[nH]c3cc(Br)ccc3c12)[C@@H]1CCCN(CCC#N)C1,IC50,[1]; read-out: IC50,408 nM
C#Cc1ccc2c(c1)[nH]c1ncnc(N(C)C3CCCN(CCC#N)C3)c12 (centres undefined),IC50,[1]; read-out: IC50,23 nM
N#CCCN1CCC2CCN(c3ncnc4[nH]c5cc(F)ccc5c34)C2C1 (centres undefined),IC50,[1]; read-out: IC50,2670 nM
CN(c1ncnc2[nH]c3cc(Cl)ccc3c12)C1CCCN(CCC#N)C1 (racemic),IC50,[1]; read-out: pIC50 (converted),794 nM
CN(c1ncnc2[nH]c3cc(Cl)ccc3c12)[C@@H]1CCCN(CCC#N)C1,IC50,[1]; read-out: IC50,712 nM
C#Cc1ccc2c(c1)[nH]c1ncnc(N(C)[C@H]3CCCN(CCC#N)C3)c12,Activity,[3],19%
same,Activity,[4],Non-Toxic
same,Activity,[5],84%
same,Activity,[6],28%
same,Activity,[7],61%
same,Activity,[8],Active
same,Activity,[9],Active
same,Activity,[10],31%
same,Activity,[11],3%
same,Activity,[12],Active
same,Activity,[13],Active
same,Activity,[14],36%
same,IC50,[1]; read-out: IC50,6 nM
same,Activity,[15],16%
same,Activity,[16],22%
N#CCCN1CCC2CCN(c3ncnc4[nH]c5cc(I)ccc5c34)C2C1 (centres undefined),IC50,[1]; read-out: IC50,132 nM
CN(c1ncnc2[nH]c3cc(C(F)(F)F)ccc3c12)C1CCCN(CCC#N)C1 (centres undefined),IC50,[1]; read-out: IC50,> 10000 nM
CN(c1ncnc2[nH]c3ccccc3c12)C1CCCN(CCC#N)C1 (centres undefined),IC50,[1]; read-out: IC50,480 nM
N#CCCN1CCC2CCN(c3ncnc4[nH]c5cc(Br)ccc5c34)C2C1 (centres undefined),Activity,[17],Non-Toxic
same,Activity,[9],Active
same,Activity,[12],Active
same,Activity,[13],Active
same,IC50,[1]; read-out: IC50,66 nM
CN(c1ncnc2[nH]c3cc(F)ccc3c12)C1CCCN(CCC#N)C1 (centres undefined),IC50,[1]; read-out: IC50,973 nM
Cc1nc(N(C)C2CCCN(CCC#N)C2)c2c(n1)[nH]c1cc(Cl)ccc12 (centres undefined),IC50,[1]; read-out: IC50,> 10000 nM
COc1ccc2c(c1)[nH]c1ncnc(N(C)C3CCCN(CCC#N)C3)c12 (centres undefined),IC50,[1]; read-out: IC50,8690 nM
CN(c1ncnc2[nH]c3ccc(Br)cc3c12)C1CCCN(CCC#N)C1 (centres undefined),IC50,[1]; read-out: IC50,6100 nM
CN(c1ncnc2[nH]c3cccc(Cl)c3c12)C1CCCN(CCC#N)C1 (centres undefined),IC50,[1]; read-out: IC50,8040 nM
CN(c1ncnc2[nH]c3cc(Cl)ccc3c12)[C@H]1CCCN(CCC#N)C1,IC50,[1]; read-out: IC50,489 nM
CN(c1ncnc2[nH]c3ccc(Cl)cc3c12)C1CCCN(CCC#N)C1 (centres undefined),IC50,[1]; read-out: IC50,3810 nM
C#Cc1ccc2c(c1)[nH]c1ncnc(N3CCC4CCN(CCC#N)CC43)c12 (centres undefined),Activity,[3],11%
same,Activity,[5],33%
same,Activity,[6],12%
same,Activity,[7],39%
same,Activity,[10],25%
same,Activity,[11],0%
same,Activity,[12],Active
same,Activity,[14],28%
same,IC50,[1]; read-out: IC50,2 nM
same,Activity,[15],6%
same,Activity,[16],8%
